From ChEMBL document CHEMBL4190227, “Syntheses, toxicities and anti-inflammation of H2S-donors based on non-steroidal anti-inflammatory drugs” (Eur J Med Chem, 2017)
pIC50: −log10 of the molar value. Calls of active or inactive are those of the source. The rule behind the calls is not given here.

Assays:
[1] = Drug degradation in phosphate buffer assessed as H2S release by measuring test compound half life at 40 uM measured every 5 mins in presence of L-cysteine by UV-Vis spectrometry; assay type: physicochemical
Summary of the method: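 Sulfide release at 37.5 °C: donor (40 mM THF stock) added to pH 7.4 phosphate buffer with 1.0 mM L-cysteine; aliquots taken every 5 min into zinc acetate/N,N-dimethyl-1,4-phenylenediamine/FeCl3 in HCl, A670 read 15 min later; H2S quantified against Na2S standard curve (5–150 μM); release curve plotted vs time; four independent experiments.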

[2] = system: RAW264.7; assay: Inhibition of LPS-induced COX2 expression in mouse RAW264.7 cells at 100 uM incubated for 24 hrs post LPS induction by ELISA relative to control; assay type: functional; settings: RAW264.7, 24 h, read-out: INH
Summary of the method: (§1)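 LPS (1 μg/mL) for 4 h, then compound at 10, 50, 100 μM for 24 h; cells lysed in RIPA, spun 12,000×g 10 min, protein normalised by BCA to 0.1 mg/mL; target (TNF-α, HO-1, IL-10 or COX-2) quantified by sandwich ELISA kit with mouse-specific polyclonal antibodies; four independent experiments.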

[3] = system: RAW264.7; assay: Antiinflammatory activity in mouse RAW264.7 cells assessed as increase in LPS-induced HO-1 expression incubated for 24 hrs post LPS induction by ELISA; assay type: functional, cell-based; summary of the method: as §1
[4] = system: RAW264.7; assay: Antiinflammatory activity in mouse RAW264.7 cells assessed as reduction in LPS-induced TNFalpha levels incubated for 24 hrs post LPS induction by ELISA; assay type: functional, cell-based; summary of the method: as §1
[5] = system: RAW264.7; assay: Antiinflammatory activity in mouse RAW264.7 cells assessed as increase in LPS-induced HO-1 expression at 100 uM incubated for 24 hrs post LPS induction by ELISA relative to contol; assay type: functional; summary of the method: as §1
[6] = Drug degradation in phosphate buffer assessed as H2S release by measuring test compound half life at 40 uM measured every 5 mins in presence of TECP by UV-Vis spectrometry; assay type: physicochemical
Summary of the method: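 Sulfide release at 37.5 °C: donor (40 mM THF stock) added to pH 7.4 phosphate buffer with 1.0 mM TECP; aliquots taken every 5 min into methylene blue cocktail (zinc acetate, N,N-dimethyl-1,4-phenylenediamine, FeCl3 in HCl), A670 read 15 min later; H2S from Na2S calibration curve; concentration vs time curve; four independent experiments.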

[7] = system: RAW264.7; assay: Antiinflammatory activity in mouse RAW264.7 cells assessed as increase in LPS-induced IL10 levels at 10 to 100 uM incubated for 24 hrs post LPS induction by ELISA; assay type: functional, cell-based; summary of the method: as §1
[8] = (§2) Cytotoxicity against mouse RAW264.7 cells assessed as cell viability at 10 to 100 uM treated for 24 hrs in absence of LPS by MTT assay; assay type: cell-based; settings: RAW264.7 cells, read-out: Activity
Summary of the method: (§3)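 Macrophages in high-glucose DMEM + 10% heat-inactivated FBS, 2 mM glutamine, 37 °C, 5% CO2; exposed 24 h to 10, 50, 100 μM with or without LPS 1 μg/mL; MTT added 4 h, formazan dissolved in DMSO, A570, expressed as % of control; four independent experiments.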

[9] = system: RAW264.7; assay: Antiinflammatory activity in mouse RAW264.7 cells assessed as increase in IL10 levels at 10 to 100 uM measured after 24 hrs in absence of LPS by ELISA; assay type: functional, cell-based
Summary of the method: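 Macrophages exposed 24 h to 10, 50, 100 μM without LPS; lysates (RIPA, 12,000×g spin) normalised by BCA to 0.1 mg/mL protein; IL-10 measured by mouse-specific sandwich ELISA kit; four independent experiments, mean ± SD.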

[10] = target: T1, Nitric oxide synthase, inducible (Mus musculus) (UniProt P29477); assay: Inhibition of iNOS in mouse RAW264.7 cells assessed as reduction in LPS-induced NO production administered for 24 hrs post LPS induction by Griess method; assay type: cell-based
T1 sequence (whole entry): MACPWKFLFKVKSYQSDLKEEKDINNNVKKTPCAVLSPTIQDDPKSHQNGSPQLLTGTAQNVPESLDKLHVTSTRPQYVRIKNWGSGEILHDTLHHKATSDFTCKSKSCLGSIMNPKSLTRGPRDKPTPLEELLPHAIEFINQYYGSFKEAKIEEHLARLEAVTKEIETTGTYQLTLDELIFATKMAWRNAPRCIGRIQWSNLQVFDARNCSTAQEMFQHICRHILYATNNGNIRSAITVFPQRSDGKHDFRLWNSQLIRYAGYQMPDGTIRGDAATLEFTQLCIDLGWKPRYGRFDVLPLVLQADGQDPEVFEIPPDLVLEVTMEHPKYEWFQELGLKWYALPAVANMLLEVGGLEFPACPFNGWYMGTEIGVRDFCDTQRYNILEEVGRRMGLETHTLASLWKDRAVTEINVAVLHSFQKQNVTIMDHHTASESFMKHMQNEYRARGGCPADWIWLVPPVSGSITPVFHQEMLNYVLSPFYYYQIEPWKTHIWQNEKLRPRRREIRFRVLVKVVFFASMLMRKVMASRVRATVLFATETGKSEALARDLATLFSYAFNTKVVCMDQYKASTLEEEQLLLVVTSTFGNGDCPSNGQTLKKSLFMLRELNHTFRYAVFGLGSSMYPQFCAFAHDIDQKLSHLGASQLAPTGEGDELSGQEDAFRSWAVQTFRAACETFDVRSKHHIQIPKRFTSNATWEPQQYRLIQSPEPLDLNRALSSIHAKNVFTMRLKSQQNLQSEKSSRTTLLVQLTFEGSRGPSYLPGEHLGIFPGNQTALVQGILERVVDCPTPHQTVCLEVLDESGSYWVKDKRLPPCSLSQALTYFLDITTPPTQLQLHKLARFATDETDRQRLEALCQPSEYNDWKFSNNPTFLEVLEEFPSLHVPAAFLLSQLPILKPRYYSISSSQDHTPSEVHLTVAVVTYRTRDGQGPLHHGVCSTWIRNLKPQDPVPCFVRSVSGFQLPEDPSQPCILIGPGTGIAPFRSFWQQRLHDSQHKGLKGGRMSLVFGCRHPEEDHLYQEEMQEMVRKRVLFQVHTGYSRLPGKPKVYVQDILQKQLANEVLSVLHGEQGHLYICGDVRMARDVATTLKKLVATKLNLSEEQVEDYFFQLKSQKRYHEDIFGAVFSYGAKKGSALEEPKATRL
Summary of the method: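 RAW264.7 cells stimulated with LPS 1 μg/mL for 4 h, then compound (10, 50, 100 μM) for 24 h; culture medium reacted with Griess reagents I and II, absorbance 570 nm; nitrite from sodium nitrite standard curve (0–100 μM in medium); four independent experiments, mean ± SD.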

[11] = system: L02; assay: Cytotoxicity against human LO2 cells assessed as reduction in cell survival after 24 hrs by MTT assay; assay type: cell-based; settings: L02, 24 h
[12] = system: HepG2; assay: Cytotoxicity against human HepG2 cells assessed as reduction in cell survival after 24 hrs by MTT assay; assay type: cell-based; settings: HepG2, 24 h
[13] = (§4) Cytotoxicity against mouse RAW264.7 cells assessed as cell viability at 10 to 100 uM treated for 24 hrs post LPS induction by MTT assay; assay type: cell-based; settings: RAW264.7 cells, read-out: Activity; summary of the method: as §3
[14] = system: RAW264.7; assay: Antiinflammatory activity in mouse RAW264.7 cells assessed as LPS-induced TNFalpha levels at 100 uM incubated for 24 hrs post LPS induction by ELISA relative to control; assay type: functional; summary of the method: as §1
[15] = system: RAW264.7; assay: Inhibition of LPS-induced COX2 expression in mouse RAW264.7 cells at 10 to 100 uM incubated for 24 hrs post LPS induction by ELISA; assay type: functional, cell-based; summary of the method: as §1
[16] = species on record: Danio rerio; assay: Toxicity in AB zebrafish embryo assessed as rate of embryo malformation at 0.5 to 20 uM measured at 96 hrs post fertilization by stereoscopic dissecting light microscopic analysis relative to DMF; assay type: organism-based; settings: in vivo
Summary of the method: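 AB embryos exposed from 4 hpf through 96 hpf to compound or DMF vehicle (1:1000); malformations scored at 96 hpf under stereoscopic dissecting microscope; 100 embryos per group in three replicates; three independent experiments, mean ± SD.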

[17] = system: RAW264.7; assay: as §2; assay type: cell-based; settings: raw264.7, 24 h, 100 µM; summary of the method: as §3
[18] = species on record: Danio rerio; assay: Toxicity in AB zebrafish embryo assessed as reduction in hatching rate of embryos up to 5 uM measured at 48 hrs post fertilization by dissecting light microscopic analysis; assay type: organism-based; settings: in vivo
Summary of the method: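 AB embryos exposed from 4 to 72 hpf to compound (0.5–20 μM) or DMF vehicle (1:1000), one embryo per well; hatch rate scored at 48 hpf; n=100 per group in three replicates; three independent experiments, mean ± SD.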

[19] = system: RAW264.7; assay: as §4; assay type: cell-based; settings: raw264.7, 24 h, 100 µM; summary of the method: as §3

Compound	half-life at 40 µM [6]	pIC50 [11]	pIC50 [12]	also measured
O=C(O)CCCCC1CCSS1 (stereo not drawn) [LIPOIC ACID, ALPHA]				half-life at 40 µM [1]: 118 min
CC(C)Cc1ccc(C(C)C(=O)Oc2ccc(-c3cc(=S)ss3)cc2)cc1 (stereo not drawn)	1.4 min	3.05	3.03	inhibition at 100 µM [2]: 60%; Activity [3]: Dose-dependent effect; Activity [4]: Dose-dependent effect; fold change (FC) [5]: >3; Activity [7]: Active; viability at 24 h, up to 100 µM [8]: 70 to 110%; Activity [9]: Active; inhibition [10]: Dose-dependent effect; viability at 24 h, up to 100 µM [13]: 70 to 110%; Activity [14]: 5 - 20%
NC(=S)c1ccc(OC(=O)c2ccccc2Cl)cc1	7.1 min	2.96	2.98	
CC1=C(CC(=O)Oc2ccc(C(N)=S)cc2)c2cc(F)ccc2/C1=C\c1ccc([S+](C)[O-])cc1 (stereo not drawn)	3.1 min	2.83	2.97	
NC(=S)c1ccc(OC(=O)c2ccc(Cl)cc2)cc1	14.4 min	< 3.10	2.98	
CC(C(=O)Oc1ccc(C(N)=S)cc1)c1cccc(C(=O)c2ccccc2)c1 (stereo not drawn)	9.8 min	2.93	2.97	
COc1ccc2cc(C(C)C(=O)Oc3ccc(C(N)=S)cc3)ccc2c1 (stereo not drawn) [ATB-346]	13.4 min	2.44	3.64	Activity [3]: Dose-dependent effect; Activity [4]: Dose-dependent effect; inhibition [15]: Active; fold change (FC) [5]: <=2; Activity [7]: Active; viability at 24 h, up to 100 µM [8]: 70 to 110%; Activity [9]: Active; inhibition [10]: Dose-dependent effect; viability at 24 h, up to 100 µM [13]: 70 to 110%
O=C(CCCCC1CCSS1)Oc1ccc2ccc(=O)oc2c1 (stereo not drawn)		2.59	3.04	half-life at 40 µM [1]: 4.6 min
O=C(/C=C/c1ccccc1)Oc1ccc(-c2cc(=S)ss2)cc1	1.9 min	3.27	2.97	
Oc1ccc(-c2cc(=S)ss2)cc1	3.9 min			
NC(=S)c1ccc(OC(=O)/C=C/c2ccccc2)cc1	4.4 min	< 3.10	3.39	
CC(C(=O)Oc1ccc(-c2cc(=S)ss2)cc1)c1cccc(C(=O)c2ccccc2)c1 (stereo not drawn)	3.4 min	3.26	2.89	
NC(=S)c1ccccc1	0.9 min			
COc1ccc2c(c1)c(CC(=O)Oc1ccc(-c3cc(=S)ss3)cc1)c(C)n2C(=O)c1ccc(Cl)cc1	1.8 min	3.47	2.48	Activity [3]: Dose-dependent effect; Activity [4]: Dose-dependent effect; Activity [16]: 2%; inhibition [15]: Active; fold change (FC) [5]: <=2; Activity [7]: Active; Activity [17]: Non-Toxic; Activity [18]: Toxic; Activity [9]: Active; inhibition [10]: Dose-dependent effect; Activity [19]: Non-Toxic; Activity [14]: 5 - 20%
CC(C(=O)Oc1ccc(C(N)=S)cc1)c1ccc(-c2ccccc2)c(F)c1 (stereo not drawn)	3.3 min	< 3.10	2.77	
COc1ccc2cc(C(C)C(=O)Oc3ccc(-c4cc(=S)ss4)cc3)ccc2c1 (stereo not drawn)	3.1 min	2.98	2.95	
